# Source: PubChem (several laboratories)
# FLuc stim CS – FLuc activators, initial screening, artefact control for FLuc-dependent activation tests, biochemical, ATPlite luminescence; Luciferin 4-monooxygenase (Photinus pyralis), P08659; AID 1027, 2008; activation factor at 10 µM; 200,000 tested, under 10 active; ATPlite luciferase biochemical, 10 min; 0 = ATP-free wells, 1 = DMSO control;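 active = luciferase activation factor, scaled between plate controls, of at least 2 with compound at 10 µM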
# Target sequence (P08659 whole entry, looked up): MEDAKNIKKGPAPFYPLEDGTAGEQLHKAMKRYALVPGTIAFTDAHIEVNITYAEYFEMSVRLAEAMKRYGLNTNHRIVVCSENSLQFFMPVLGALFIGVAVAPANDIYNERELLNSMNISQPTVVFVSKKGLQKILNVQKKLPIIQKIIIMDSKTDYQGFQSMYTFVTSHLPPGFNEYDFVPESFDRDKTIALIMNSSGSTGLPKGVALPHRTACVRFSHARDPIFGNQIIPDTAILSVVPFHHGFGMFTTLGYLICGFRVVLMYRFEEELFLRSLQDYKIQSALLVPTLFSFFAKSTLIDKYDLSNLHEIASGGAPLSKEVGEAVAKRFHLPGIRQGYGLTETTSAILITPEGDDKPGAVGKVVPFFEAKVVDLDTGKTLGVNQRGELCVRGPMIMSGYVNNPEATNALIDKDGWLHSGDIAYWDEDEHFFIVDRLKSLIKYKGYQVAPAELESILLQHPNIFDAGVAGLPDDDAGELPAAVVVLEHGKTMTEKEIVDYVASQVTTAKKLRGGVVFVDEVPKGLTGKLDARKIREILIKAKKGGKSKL
#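 Assay system: Luciferase/luciferin reagent mix; Medium: PBS as buffer for the ATP substrate; Dosing: test compounds dosed from 2 mM stocks in 100% DMSO; Times: 10 min, room temperature; Signal: luminescence from luciferase reaction; Read-out: luciferase activation; Controls: No-ATP low control, compound-free enzyme-plus-ATP high control.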
# NF-kB neuron act – activators of NF-kB expression in neurons, primary screen, cell-based, HTS; human neuronal cells, NF-kB reporter expression; active compounds read high; fold change at 12.5 µM; 190,000 compounds, 1.6% hits; AID 1239, 2008; in the data active = fold change above about 3.3
# TRAIL sens C8 – viability loss with TRAIL in NB7+C8 cells, primary screen, TRAIL sensitizer project, cell-based, ATPlite luminescence; 360,000 compounds, 1% hits; inhibition (viability loss, TRAIL sensitization), % at 10 µM; AID 624354, 2012;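 active = compounds causing at least 50% loss of cell viability in the single-dose screen, relative to plate controls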
# PPC-1+TRAIL kill – compounds killing PPC-1 cancer cells with TRAIL present, primary screen, TRAIL potentiator project, ATPLite luminescence, uHTS; PPC-1 cells + TRAIL, ATPLite viability luminescence; cell killing (% activity), % at 4 µM or 5 µM; 220,000 compounds, 0.41% hits;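 active = cell killing above 50% in the first pass at 4 µM, then a duplicate retest at 5 µM averaging 50% or more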;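 also: plate controls were cells with TRAIL plus DMSO for no effect and medium-only wells lacking cells for full effect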
# FLuc inhib CS – firefly luciferase enzyme inhibitors, primary screen, artefact control for luciferase-based inhibitor screens, biochemical, luminescence, ATPLite; Luciferin 4-monooxygenase (Photinus pyralis), P08659; 10 min; inhibition, % at 10 µM; 200,000 compounds, 1.5% hits; AID 1006, 2008;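 active = inhibition above about 50% when tested at 10 µM, limit read from the data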
# APP 5'UTR act – activators of APP 5'UTR luciferase reporter, primary screen, SH-SY5Y cells. SH-SY5Y APP 5'UTR luciferase reporter, luminescence; zero percent = DMSO vehicle wells. activation, % at 2 µM. 190,000 compounds, 1% hits. AID 1276, 2008;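 active = activation above a set limit, based on mean plus 3 SD of controls, cut at about 140% in these data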
# PPC-1 tox – cytotoxicity in PPC-1 cells, confirmation, cytotoxicity control for TRAIL apoptosis potentiator project, cell-based, ATP content luminescence; shares compounds with PPC-1+TRAIL kill; PPC-1 viability, ATPlite luminescence, overnight; cytotoxicity, % at 5 µM; 1,200 compounds, 50% hits;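 active = reconfirmed compounds whose average cytotoxicity reaches 50% or more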;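 also: 0% = DMSO-treated cells and 100% = wells holding medium but no cells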
# * marks the source's active call; other numbers are inactive results; / = no result shown. Rows were chosen to be rich in hits. Some 2.2% of all compounds tested hit in one or more screens of this group.
SMILES,FLuc stim CS,NF-kB neuron act,TRAIL sens C8,PPC-1+TRAIL kill,FLuc inhib CS,APP 5'UTR act,others
Cc1ccc2nc3c(cc2c1)CC1(C(=O)N(C)C(=O)N(C)C1=O)C1CCCCN31 (stereo not drawn),0.5,0.99,28,38,53*,26,
CC1(CCCc2ccc(N(CCCl)CCCl)cc2)NC(=O)NC1=O (stereo not drawn),/,/,-10,/,/,/,
O=C(CNC1CCCC1)Nc1ccc(N2CCCCCC2)cc1,1,1.1,0,28,-4,6,
CO[C@H]1C=CCCC=CC(=O)O[C@H]([C@H](C)C(=O)CCCC2CC(=O)NC(=O)C2)C(C)=C[C@@H](C)[C@@H]1O,/,/,-3,/,/,/,
CC(=O)O[C@H]1[C@H]2O[C@]23[C@@H]2CC[C@]4(O)C[C@@H](O)CC[C@]4(C)C2CC[C@]3(C)[C@H]1c1ccc(=O)oc1 (stereo partly drawn),/,/,64*,/,/,/,
O=[N+]([O-])c1ccc(O)c([N+](=O)[O-])c1,/,/,-5,/,/,/,
C[C@H]1CC[C@@H]2[C@@H](C)[C@H]3[C@H](C[C@H]4[C@@H]5CC=C6C[C@@H](O[C@@H]7O[C@H](CO)[C@H](O)[C@H](O[C@@H]8O[C@H](CO)[C@@H](O)[C@H](O)[C@H]8O)[C@H]7O[C@@H]7O[C@@H](C)[C@H](O)[C@@H](O)[C@H]7O)CC[C@]6(C)[C@H]5CC[C@]34C)N2C1,1,1.7,11,2,-2,11,
CC12CC[C@H]3[C@@H](CCC4(O)C[C@H](O)CCC34/C=N/NC(=O)Cc3ccccc3)C1(O)CCC2C1=CC(=O)OC1 (stereo partly drawn),/,/,9,-2,/,-3,
Cc1ccc(-[n+]2c(Cc3nn(-c4ccccc4)c(C)[n+]3-c3ccc(C)cc3)nn(-c3ccccc3)c2C)cc1,/,/,-5,/,/,/,
CCN(CCCl)c1cc(CN(C)C)cc(NC(=O)c2ccc(C(=O)Nc3cc(CN(C)C)cc(N(CC)CCCl)c3)cc2)c1,/,/,95*,/,/,/,
COc1cccc(C)c1NC1=NCCO1,/,/,1,/,/,/,
CSCCC(c1nnnn1Cc1ccccc1)N1CCC(n2c(=O)[nH]c3ccccc32)CC1 (stereo not drawn),/,/,47,/,/,/,
Nc1c2c(nc3sc4c(c13)CCCC4)CCCCC2,0.6,3.8*,34,8,36,56,
C=C(C=O)C[C@@H]1C[C@H](O)C2OC3C[C@]4(C)OC5/C=C\CC6OC7C(CC=CCC6OC5CCCC4OC3CC2O1)OC1CC2OC3CC(=O)OC3C[C@@H](C)C[C@@]2(C)OC1C[C@@H]7C (stereo partly drawn),/,/,/,78*,/,/,PPC-1 tox=77*
CNC(=O)Oc1cccc(-c2cn3cc(Cl)ccc3n2)c1,0.1,8.2*,80*,86*,95*,170*,
Cc1cccc(CN(C)C)c1OC(=O)N(C)C,1,1.3,-4,1,0,-3,PPC-1 tox=8
CN1/C(=C\C=Nc2ccccc2)C(C)(C)c2ccccc21,1.1,0.56,3,13,-8,14,
CN1C(=O)C(C2c3ccccc3C(=O)N2Cc2ccccc2)C(=O)N(C)C1=O (stereo not drawn),1,0.98,-5,-3,3,3,PPC-1 tox=-4
CN(C)CC(C(=O)Cc1ccccc1)c1ccccc1 (stereo not drawn),/,/,63*,/,/,/,
CC(C)N1CCN(Cc2ccc3c(c2)OCCO3)CC1CCO (stereo not drawn),1.1,1.1,-6,-9,-5,-6,PPC-1 tox=-6
COC(=O)C1=C(C(=O)OC)SC2(S1)C(C(=O)OC)=C(C(=O)OC)Sc1c2ssc1=O,/,/,51*,/,/,/,
O=C1C(=O)c2ccccc2-c2ccccc21,1,0.1,95*,68*,-1,-58,PPC-1 tox=63*
C/C(=C\c1ccc(N(C)C)cc1)[N+](=O)[O-],0.9,3.1,50*,36,6,-32,
